Experimental data published in ChEMBL document CHEMBL1145212, “Fluorinated diaryl sulfides as serotonin transporter ligands: synthesis, structure-activity relationship study, and in vivo evaluation of fluorine-18-labeled compounds as PET imaging agents” (J Med Chem, 2005).

Key:
Assay type in all cases: cell-based
[1] = target: Sodium-dependent dopamine transporter (Homo sapiens, UniProt Q01959); assay: In vitro displacement of [3H]GBR-12935 from human dopamine transporter expressed in HEK293 cells
Chain of Sodium-dependent dopamine transporter (Q01959 whole entry): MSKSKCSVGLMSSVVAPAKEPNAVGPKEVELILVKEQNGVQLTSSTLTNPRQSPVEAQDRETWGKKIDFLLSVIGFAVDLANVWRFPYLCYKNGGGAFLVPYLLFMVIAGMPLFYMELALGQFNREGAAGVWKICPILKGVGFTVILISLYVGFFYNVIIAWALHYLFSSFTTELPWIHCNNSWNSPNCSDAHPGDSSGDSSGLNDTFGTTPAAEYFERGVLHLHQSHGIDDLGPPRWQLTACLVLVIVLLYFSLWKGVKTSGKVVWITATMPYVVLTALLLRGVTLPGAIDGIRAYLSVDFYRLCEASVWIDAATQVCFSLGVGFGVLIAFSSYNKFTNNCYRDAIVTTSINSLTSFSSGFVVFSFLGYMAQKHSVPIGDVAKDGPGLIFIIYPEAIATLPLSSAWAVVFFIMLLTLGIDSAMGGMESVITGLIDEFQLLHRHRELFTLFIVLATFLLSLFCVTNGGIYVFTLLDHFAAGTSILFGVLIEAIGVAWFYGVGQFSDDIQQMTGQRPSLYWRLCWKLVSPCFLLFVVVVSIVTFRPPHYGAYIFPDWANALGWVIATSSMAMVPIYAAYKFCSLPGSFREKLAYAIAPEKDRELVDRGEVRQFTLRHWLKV
In short: (§1)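 Competitive binding using cloned human transporters expressed in HEK-293 cells. NET was labelled with [³H]nisoxetine and DAT with [³H]GBR12935, following a previously published procedure.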

[2] = target: Sodium-dependent serotonin transporter (Homo sapiens, UniProt P31645); assay: In vitro displacement of [3H]paroxetine from human serotonin transporter expressed in HEK293 cells
Chain of Sodium-dependent serotonin transporter (P31645 whole entry): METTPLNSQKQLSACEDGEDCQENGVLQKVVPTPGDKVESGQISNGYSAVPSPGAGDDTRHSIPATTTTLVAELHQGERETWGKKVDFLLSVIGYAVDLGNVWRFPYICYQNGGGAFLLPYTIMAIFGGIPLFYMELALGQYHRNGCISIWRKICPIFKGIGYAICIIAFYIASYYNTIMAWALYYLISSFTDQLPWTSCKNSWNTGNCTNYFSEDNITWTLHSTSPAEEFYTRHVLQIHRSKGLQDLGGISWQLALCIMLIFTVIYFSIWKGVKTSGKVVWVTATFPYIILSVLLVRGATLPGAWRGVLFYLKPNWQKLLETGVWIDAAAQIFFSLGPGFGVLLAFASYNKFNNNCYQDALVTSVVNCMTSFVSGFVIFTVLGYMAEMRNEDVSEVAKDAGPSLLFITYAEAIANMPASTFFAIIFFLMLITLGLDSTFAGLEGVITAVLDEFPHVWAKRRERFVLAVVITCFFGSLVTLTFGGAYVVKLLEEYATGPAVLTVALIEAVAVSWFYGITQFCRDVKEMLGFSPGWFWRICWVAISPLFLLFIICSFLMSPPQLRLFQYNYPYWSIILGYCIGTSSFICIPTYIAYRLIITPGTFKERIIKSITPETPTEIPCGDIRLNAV

[3] = target: Sodium-dependent noradrenaline transporter (Homo sapiens, UniProt P23975); assay: In vitro displacement of [3H]nisoxetine from human norepinephrine transporter expressed in HEK293 cells; in short: as §1
Chain of Sodium-dependent noradrenaline transporter (P23975 whole entry): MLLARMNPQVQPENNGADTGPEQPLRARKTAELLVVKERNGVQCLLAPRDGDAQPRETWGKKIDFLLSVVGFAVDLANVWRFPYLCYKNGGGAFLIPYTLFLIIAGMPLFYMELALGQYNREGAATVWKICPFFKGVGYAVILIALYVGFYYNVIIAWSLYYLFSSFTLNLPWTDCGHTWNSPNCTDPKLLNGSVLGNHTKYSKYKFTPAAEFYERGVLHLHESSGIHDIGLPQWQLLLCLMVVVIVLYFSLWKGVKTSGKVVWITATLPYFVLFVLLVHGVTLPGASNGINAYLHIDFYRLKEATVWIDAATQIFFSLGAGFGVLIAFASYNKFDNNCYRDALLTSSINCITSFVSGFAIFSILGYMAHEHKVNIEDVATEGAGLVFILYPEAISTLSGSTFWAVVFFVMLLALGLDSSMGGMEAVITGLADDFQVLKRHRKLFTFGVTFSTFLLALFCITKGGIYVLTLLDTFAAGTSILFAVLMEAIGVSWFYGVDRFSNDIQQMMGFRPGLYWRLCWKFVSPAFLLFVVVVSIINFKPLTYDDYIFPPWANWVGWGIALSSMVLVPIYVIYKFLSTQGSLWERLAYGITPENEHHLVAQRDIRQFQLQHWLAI

## Cc1ccc(Sc2ccccc2CNCCCF)c(N)c1
[1]
  Ki: > 10 µM
[2]
  Ki: 0.518 µM
[3]
  Ki: 4.33 µM
